Source: ChEMBL document CHEMBL4619733, “Design and optimization of a series of 4-(3-azabicyclo[3.1.0]hexan-3-yl)pyrimidin-2-amines: Dual inhibitors of TYK2 and JAK1” (Bioorg Med Chem, 2020)
Converted amounts (≈) assume the structure as drawn.

What was measured:
[1] = Lipophilicity, log D of compound at pH 7.4; assay type: physicochemical; settings: buffer
[2] = Apparent permeability in dog MDCK2 cells at pH 7.4; assay type: ADME, cell-based, Canis lupus familiaris, MDCK-II; settings: MDCK
Outline: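 Passive permeability across MDCK-II cells; mean apparent permeability reported.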

[3] = Half life in Sprague-Dawley rat at 1 mg/kg, iv; assay type: ADME, organism-based; settings: in vivo
[4] = Volume of distribution in Sprague-Dawley rat at 1 mg/kg, iv; assay type: ADME, organism-based; settings: in vivo
[5] = Aqueous solubility of compound in pH 6.5 buffer; assay type: physicochemical
Outline: (§1)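 Solubility measured on crystalline material at pH 6.5 and pH 2.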

[6] = AUC infinity in Sprague-Dawley rat at 3 mg/kg, po; assay type: ADME, organism-based; set-up: dose 3 mg/kg, route oral, time infinity; settings: in vivo
Outline: (§2)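 Sprague-Dawley rats dosed orally at 3 mg/kg, with intravenous reference at 1 mg/kg.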

[7] = Intrinsic clearance in human liver microsome; assay type: ADME; settings: liver microsomes, read-out: CLH
[8] = Intrinsic clearance in human hepatocytes per million cells; assay type: ADME, cell-based, Hepatocyte; settings: read-out: CLH
[9] = Oral bioavailability in Sprague-Dawley rat at 3 mg/kg; assay type: ADME, organism-based; settings: in vivo; outline: as §2
[10] = Aqueous solubility of compound in pH 2 buffer; assay type: physicochemical; outline: as §1
[11] = Cmax in Sprague-Dawley rat at 3 mg/kg, po; assay type: ADME, organism-based; set-up: dose 3 mg/kg, route oral; settings: in vivo; outline: as §2
[12] = Clearance in Sprague-Dawley rat plasma at 1 mg/kg, iv; assay type: ADME, organism-based

| SMILES | logD [1] | other results |
| --- | --- | --- |
| C[C@@H]1[C@@H]2CN(c3nc(Nc4cnn(C)c4)ncc3F)C[C@]12NC(=O)[C@@H]1C[C@H]1C#N | 2.35 | Papp [2]: 12.9 ×10⁻⁶ cm/s |
| O=C(N[C@]12C[C@H]1CN(c1nc(Nc3cnn(CCO)c3)ncc1F)C2)C1CC1 | 1.75 |  |
| C[C@@H]1[C@@H]2CN(c3nc(Nc4cnn(C)c4)ncc3F)C[C@]12NC(=O)[C@@H]1CC1(F)F | 2.65 | half-life [3]: 1.4 h; Vd [4]: 1.2 L/kg; solubility [5]: 140 µg/mL (≈ 344 µM); AUC(0-inf) [6]: 2030 ng·h/mL; microsomal CLint [7]: < 8 µL/min/mg; hepatocyte CLint [8]: 3.45 µL/min/1e6 cells; Papp [2]: 17 ×10⁻⁶ cm/s; bioavailability [9]: 54%; solubility [10]: > 15000 µg/mL; Cmax [11]: 614 ng/mL; clearance [12]: 13 mL/min/kg |
| C[C@@H]1[C@@H]2CN(c3nc(Nc4cnn(CCO)c4)ncc3F)C[C@]12NC(=O)[C@H]1C[C@@H]1C#N | 1.75 | Papp [2]: 1.2 ×10⁻⁶ cm/s |
| O=C(N[C@@]12C[C@@H]1CN(c1nc(Nc3cnn(CCO)c3)ncc1F)C2)C1CC1 | 1.74 |  |
| C[C@@H]1[C@@H]2CN(c3nc(Nc4cnn(CCO)c4)ncc3F)C[C@]12NC(=O)C1CC1 | 2.1 |  |

The next lines start with results.

| logD [1] | SMILES | other results |
| --- | --- | --- |
| 2.92 | C[C@@H]1[C@@H]2CN(c3nc(Nc4cnn(C)c4)ncc3F)C[C@]12NC(=O)[C@H]1CC1(F)F |  |
| 1.8 | CCNC(=O)c1ccc(Nc2nccc(N3CC4CCC(C3)N4C(=O)C3CC3)n2)cc1 |  |
| 1.43 | N#C[C@H]1C[C@@H]1C(=O)N[C@@]12C[C@@H]1CN(c1nc(Nc3cnn(CCO)c3)ncc1F)C2 |  |
| 1.8 | O=C(C1CC1)N1C2CCC1CN(c1nc(Nc3cnn(CCO)c3)ncc1F)C2 |  |
| 1.4 | N#C[C@@H]1C[C@H]1C(=O)N[C@@]12C[C@@H]1CN(c1nc(Nc3cnn(CCO)c3)ncc1F)C2 |  |
| 1.71 | C[C@@H]1[C@@H]2CN(c3nc(Nc4cnn(CCO)c4)ncc3F)C[C@]12NC(=O)[C@@H]1C[C@H]1C#N |  |
| 1.7 | CCNC(=O)c1ccc(Nc2nccc(N3CC4CC(C3)N4C(=O)C3CC3)n2)cc1 |  |
| 2.32 | C[C@@H]1[C@@H]2CN(c3nc(Nc4cnn(C)c4)ncc3F)C[C@]12NC(=O)[C@H]1C[C@@H]1C#N | Papp [2]: 13.8 ×10⁻⁶ cm/s |
